A short description of series [1]: Hepatotoxicity in ICR mouse assessed as morphological changes in liver at 1 g/kg, ig administered daily for 14 days analysed after 22 hrs post-administration by hematoxylin and eosin staining based analysis. It counts as toxicity, tissue-based. As to conditions: in vivo, po, 1000 mg/kg, 336 h, time 14 day. A digest of the protocol: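 Liver from male mice taken 22 h after compound or vehicle; hematoxylin−eosin staining, viewed at ×100.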

Series [2] is described as follows: Effective permeability of the compound in pH 7.4 PBS/EtOH (70:30) at 100 ug/ml incubated for 18 hrs by PAMPA-BBB assay. It counts as ADME. To be noted: dose 100 µg/ml, read-out: Peff. A digest of the protocol:
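PAMPA-BBB with porcine brain lipid in dodecane (20 mg/mL) on PVDF filter. Donor holds compound at 100 μg/mL final (from 5 mg/mL DMSO stock) in PBS pH 7.4/EtOH 70:30; acceptor holds the same buffer. Incubated 18 h at 25 °C; donor and acceptor concentrations by UV at five wavelengths. Four wells, at least three runs, nine permeability standards; mean ± SD.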

A short description of series [3]: Ratio of Cmax in brain to plasma of ICR mouse at 10 mg/kg, po measured upto 240 mins. It counts as ADME, organism-based. A digest of the protocol: (§1)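 ICR mice given 10 mg/kg orally in 5% DMSO/40% PEG400/55% saline (1 mg/mL). Blood (retro-orbital) and brain collected at 30, 60, 120 and 240 min. Brain homogenized in 2 volumes PBS, extracted with ethyl acetate, dried and reconstituted in mobile phase. Plasma processed as in the rat study; LC/MS/MS. Brain/plasma ratios from exposures, AUC(B) vs AUC(P).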

The nature of series [4]: Acute toxicity in ICR mouse assessed as abnormal behaviour at 1 g/kg, ig administered […]. As to conditions: in vivo, po, 1000 mg/kg. A digest of the protocol:
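Single dose of 1 g/kg given intragastrically on day 1 to overnight-fasted mice (15−18 g), suspended in 5% DMSO, 40% PEG 400, 55% saline. Male and female groups (n = 9), with vehicle controls. Death, daily behaviour and body mass followed over the next 2 weeks.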

Series [5] in a line: Cmax in ICR mouse brain at 10 mg/kg, po measured upto 240 mins. It counts as ADME, organism-based. On the set-up: route oral, dose 10 mg/kg, time <=240. A digest of the protocol: as §1
The test system of another series is SH-SY5Y. Briefly: Neuroprotective activity against amyloid beta (1 to 42)-induced cytotoxicity in human SH-SY5Y cells at 2.5 uM pretreated for 2 hrs followed by amyloid beta (1 to 42) stimulation and measured after 24 hrs by MTT assay. To be noted: time 26.0 hrs. It counts as functional, cell-based. A digest of the protocol: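 SH-SY5Y cells seeded at 5000 per well and grown 24 h. Pretreated 2 h with compound (2.5 or 10 μM, diluted in DMEM from 10⁻¹ M DMSO stock), then H₂O₂ 200 μM, glutamate 20 mM or aggregated Aβ1-42 15 μM for 24 h. MTT added for 4 h, formazan dissolved in DMSO, absorbance read at 492 nm. Viability relative to untreated control; mean ± SEM, n = 3.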
(Formazan colour is commonly taken as a measure of viable cells.)

Activity calls are given as the source filed them. No cut-off for these calls is given here.

For orientation: Kp means tissue or fluid exposure divided by exposure in the circulation. For orientation: Cmax means the highest concentration seen after dosing.

With `Nc1nonc1-c1nc2ccccc2n1CC(=O)Nc1cnc2ccccc2c1`, the Activity entry in series [1] and in series [4] was “Non-Toxic” throughout. The Papp at 18 h, 100 ug/ml in series [2] was 4.45 ×10⁻⁶ cm/s. Moreover, the Kp at 4 h in series [3] was 0.24. The highest concentration (Cmax) in series [5] came to 12.1 ng/mL. In the series with SH-SY5Y, the result was Active.

The record behind these values is ChEMBL document CHEMBL5038583, “Highly Potent and Selective Butyrylcholinesterase Inhibitors for Cognitive Improvement and Neuroprotection” (J Med Chem, 2021).
